TRPC4 PAM: positive allosteric modulators of TRPC4, primary screen, cell-based, mouse TRPC4beta, HEK293 mu-opioid, Fluo-4 calcium; Short transient receptor potential channel 4 (Mus musculus), Q9QUQ5; AID 2227, 2009; 0.42% of 310,000 active; B-score at 10 µM; DAMGO EC20, Fluo-4 Ca2+ flux; stronger effect = higher value;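 active = B-score of calcium response area above 5 SD of library B-scores, with initial fluorescence ratio within 5 SD of library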;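 note: B-score of integrated fluorescence ratio over time as area under calcium response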
TRPC4 act: activators of mouse TRPC4 channel, primary screen, Fluo4 calcium, HEK293 TRPC4beta/mu-opioid cells. Fluo4 calcium fluorescence; stronger effect = higher value. B-score at 10 µM. 0.49% of 310,000 active;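 active = B-score above 5 SD of library B-scores, and initial fluorescence ratio not above library mean plus 5 SD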;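 note: positive B-score marks a calcium rise read as TRPC4 activation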
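Assay system: HEK293 stable line with TRPC4beta plus mu-opioid receptor; schedule: 45 min room-temperature Fluo4 loading, 110 s read; technique: kinetic Fluo4 calcium fluorescence; evaluation: integrated baseline-normalised fluorescence ratio, converted to per-well B score; controls: buffer (low) and maximal DAMGO (high)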
TRPC6 inh: mouse TRPC6 channel inhibitors, primary screen, cell-based, HEK293, membrane potential dye. 1.1% of 310,000 active. Short transient receptor potential channel 6 (Mus musculus), Q61143. B-score at 10 µM. AID 2553, 2010. ACh-evoked depolarization; stronger effect = lower value;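 active = B-score under library mean minus 3 SD, initial fluorescence not abnormally high, positive integrated signal ratio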;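 note: B-score derived from integrated fluorescence ratio over the kinetic read; more negative B-score means stronger inhibition of depolarization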
Target sequence (Q61143 whole entry, looked up): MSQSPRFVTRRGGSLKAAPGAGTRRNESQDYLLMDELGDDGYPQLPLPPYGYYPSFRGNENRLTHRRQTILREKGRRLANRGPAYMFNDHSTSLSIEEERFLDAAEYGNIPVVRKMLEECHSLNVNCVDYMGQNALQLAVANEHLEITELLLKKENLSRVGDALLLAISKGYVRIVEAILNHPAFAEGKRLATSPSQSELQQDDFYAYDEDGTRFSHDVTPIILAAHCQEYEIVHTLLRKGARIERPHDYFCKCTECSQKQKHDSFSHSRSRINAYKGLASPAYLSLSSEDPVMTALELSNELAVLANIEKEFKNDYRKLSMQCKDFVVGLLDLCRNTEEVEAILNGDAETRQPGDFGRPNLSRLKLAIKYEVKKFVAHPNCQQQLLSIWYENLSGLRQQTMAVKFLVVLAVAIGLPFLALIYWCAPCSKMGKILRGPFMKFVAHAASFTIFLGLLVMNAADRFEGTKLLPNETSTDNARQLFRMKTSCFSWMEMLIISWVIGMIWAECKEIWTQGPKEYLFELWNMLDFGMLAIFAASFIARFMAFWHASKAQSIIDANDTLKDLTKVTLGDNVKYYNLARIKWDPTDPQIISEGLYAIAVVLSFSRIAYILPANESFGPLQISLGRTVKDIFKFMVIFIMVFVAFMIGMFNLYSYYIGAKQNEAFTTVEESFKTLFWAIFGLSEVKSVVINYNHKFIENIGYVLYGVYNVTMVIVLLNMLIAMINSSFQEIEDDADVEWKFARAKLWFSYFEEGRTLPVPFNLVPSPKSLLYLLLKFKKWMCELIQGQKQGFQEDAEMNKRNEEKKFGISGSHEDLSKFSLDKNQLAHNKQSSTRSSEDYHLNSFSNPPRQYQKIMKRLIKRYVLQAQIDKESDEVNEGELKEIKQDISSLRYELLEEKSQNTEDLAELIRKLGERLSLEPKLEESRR
TRPC4 inh: inhibitors of mouse TRPC4 channel, primary screen, Fluo4 calcium, HEK293 TRPC4beta/mu-opioid cells; DAMGO-evoked Fluo4 calcium flux; stronger effect = lower value; B-score at 10 µM; Short transient receptor potential channel 4 (Mus musculus), Q9QUQ5; AID 2247, 2010; 0.39% of 300,000 active;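 active = B-score over 3 SD under the library average, no early fluorescence shift, positive overall ratio signal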
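Material: HEK293 cells with stable TRPC4beta plus mu-opioid receptor expression / Probe or stimulus: DAMGO in two steps, submaximal then maximal / Compound: single concentration per test compound / Technique: kinetic Fluo4 fluorescence imaging of calcium influx / Read-out: per-well B score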
TRPC6 act: mouse TRPC6 channel activators, primary screen, cell-based, HEK293, membrane potential dye; B-score at 10 µM; HEK293-TRPC6 membrane potential dye fluorescence; stronger effect = higher value; Short transient receptor potential channel 6 (Mus musculus), Q61143; AID 2550, 2010; 0.13% of 310,000 active;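 active = B-score of the integrated fluorescence ratio above library mean plus 3 SD, and starting fluorescence ratio within library mean plus 5 SD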;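 note: higher score means more depolarization so channel activation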
An asterisk follows results filed as active; i = inactive. Only some compounds are listed: those with a hit (about 2.3% of all), similar ones and a draw of the others.

SMILES | TRPC4 PAM | TRPC4 act | TRPC6 inh | TRPC4 inh | TRPC6 act
COc1nc(-c2cccc([N+](=O)[O-])c2)nc2ccccc12 | i | i | i | i | i
CCN1CCN(c2nc(N)c([N+](=O)[O-])c(Nc3ccc(C)cc3)n2)CC1 | 17* | i | i | i | i
COc1ccc(/C=N/Nc2cc(C)nc3ccc(OC)cc23)c(OC)c1 | i | i | -5.4* | i | i
CCn1c(=O)cc(OCC(=O)N2CCN(c3cccc(C(F)(F)F)c3)CC2)c2ccccc21 | 11* | i | i | i | i
CCN1CCN(C(=O)C2c3cc(OC)c(OC)cc3C(=O)N(C)C2c2ccc(SC)cc2)CC1 (configuration not stated) | i | 67* | i | i | i
COc1ccccc1C(=O)Nc1ccnn1C1CCN(Cc2ncc[nH]2)CC1 | i | i | i | i | i
CCOC(=O)C1=NN(c2ccccc2C)C2=NC(C)=C(C(=O)OC)C(c3cccc(OC)c3)N12 (configuration not stated) | i | i | i | -5* | i
O=C(O)CCCN1C(=O)/C(=C\c2ccc(-c3nc4ccccc4s3)o2)SC1=S | 19* | i | i | i | i
Cc1ccc(NS(=O)(=O)c2cccc3nsnc23)cc1[N+](=O)[O-] | i | i | i | i | i
CCOC(=O)/C(C)=N/Nc1nc(-c2ccc(NC(C)=O)cc2)cs1 | i | i | i | i | i
COc1ccc(C)c(NC(=O)NCCc2cnc[nH]2)c1 | i | 129* | i | i | i
CC(C)C(=O)N1CCN(c2ccccc2NC(=O)c2ccco2)CC1 | i | i | i | -10* | i
CCOc1cc(/C=C2\SC(=S)N(NS(=O)(=O)c3ccc(C)cc3)C2=O)ccc1O | i | i | i | i | i
COC(=O)C1=C(COc2ccccc2)NC(=O)NC1c1ccc(Br)cc1 (configuration not stated) | i | i | i | i | i
CCCCN(CC)CCCNC(=O)c1csc2c1CCCCC2 | i | 111* | i | i | i
COc1ccc(Cl)cc1NC(=S)N(CCN1CCOCC1)C1CCN(C(C)=O)CC1 | i | i | i | i | i
CCOc1ccc([N+](=O)[O-])cc1CNC1CCCCCCC1 | i | i | -5.9* | i | i
COc1ccc(Br)cc1/C(C)=N/NC1=NCCN1 | i | i | i | i | i
C=CCn1c(SCc2n[nH]c(=S)n2-c2ccccc2)nnc1-c1ccccc1 | 11* | i | i | i | i
COc1cccc(-c2nn(-c3ccccc3)cc2CN(C)C(C)c2ccncn2)c1 (configuration not stated) | i | 51* | i | -6* | i
COc1ccc(CNC(=O)C(C)NCc2ccc(S(N)(=O)=O)cc2)cc1 (configuration not stated) | i | i | i | -8* | i
CCOC(=O)N1CCC(NC(=O)c2cn(-c3ccc(OC)cc3)c(=O)c3ccccc23)CC1 | i | i | i | i | i
O=C(N/N=C\c1ccc([N+](=O)[O-])s1)C1COc2ccccc2O1 (configuration not stated) | i | i | i | i | i
CCCCn1c(SCC(=O)OCC)nc2c(sc(=S)n2-c2ccccc2OC)c1=O | i | i | i | -6* | i
CCOCCCNC(=O)c1ccc2c(=O)n(CCCOCC)c(=S)[nH]c2c1 | i | i | i | i | i
SMILES | TRPC4 PAM | TRPC4 act | TRPC6 inh | TRPC4 inh | TRPC6 act
CN1CCC(=O)N([C@H](CSc2ccccc2)Cc2ccccc2)CC1 | i | i | i | i | i
COCCCNC(=O)CN(CCc1ccccc1)S(=O)(=O)c1ccc(OC)cc1 | i | i | i | i | i
CC(=O)N1c2ccccc2C(C)(c2ccccc2)CC1(C)C (configuration not stated) | i | i | i | -6* | i
CC(C)CCn1c(Sc2nc3ccccc3o2)nc2c1c(=O)[nH]c(=O)n2C | 17* | i | i | i | i
O=C(Oc1cccc(C(=S)N2CCOCC2)c1)c1cc([N+](=O)[O-])cc([N+](=O)[O-])c1 | i | i | i | i | i
CN(C)C(CNc1ncnc2sccc12)c1ccccc1 (configuration not stated) | i | 75* | i | i | i
COc1ccc(NC(=O)c2c(NC(=O)CNCc3ccco3)sc3c2CCC3)cc1 | i | i | i | i | i
CCOCCCn1c(=S)[nH]c2cc(C(=O)NCCCN(CC)CC)ccc2c1=O | 24* | i | i | i | i
CN(C(=O)Cc1noc2ccccc12)c1ccccc1 | i | i | i | i | i
COc1cc(C(C)=O)ccc1OCC(O)CN1CCN(c2c(C)cccc2C)CC1 (configuration not stated) | i | 48* | i | i | i
Cc1cc(C(=O)N/N=C\c2cc(C(C)(C)C)ccc2O)n[nH]1 | i | i | i | -6* | i
CCOC(=O)CSC(C)C(=O)Nc1nnc(C(C)C)s1 (configuration not stated) | i | i | i | i | i
CCOc1ccc(CSC2=NCCN2)cc1[N+](=O)[O-] | 11* | i | i | i | i
O=C(CC1C(=O)NCCN1Cc1ccc(-c2ccccc2)cc1)NCCc1ccccn1 (configuration not stated) | i | 130* | i | i | i
O=C(CCN1CCN(Cc2ccccc2)CC1)Nc1cccc(Br)c1 | 20* | i | i | i | i
CCN1CCCC1CN(Cc1cc2ccc(C)cc2[nH]c1=O)C(=S)Nc1ccc(F)cc1 (configuration not stated) | i | i | i | i | i
CC1(C)COC(c2cccc(C3=NC(C)(C)CO3)n2)=N1 | i | i | i | i | i
O=C1c2ccccc2C2(c3cc(C(F)(F)F)cc(C(F)(F)F)c3)NCCN12 (configuration not stated) | i | i | i | -6* | i
Fc1ccc(-n2cc(CNCCc3ccccn3)c(-c3ccccc3Cl)n2)cc1 | i | 253* | i | i | i
Cc1nc(-c2cccc(C(F)(F)F)c2)sc1C(=O)O | i | i | i | -6* | i
CCN=C1SC(C(=O)Nc2ccccc2)CC(=O)N1CC (configuration not stated) | i | i | i | i | i
O=C(NCCNC1CCC(c2ccccc2)CC1)c1ccc(F)cc1 (configuration not stated) | i | 61* | i | i | i
Cc1c(Cc2ccccc2)c(NCCCO)n2c(nc3ccccc32)c1C#N | i | i | i | i | i
